Here are results for 15 compounds from ChEMBL document CHEMBL2380281, “Synthesis of proline analogues as potent and selective cathepsin S inhibitors” (Bioorg Med Chem Lett, 2013).

For data set [1], the target named is T1, Cathepsin S (Homo sapiens, UniProt P25774). Kind of data set: Inhibition of human cathepsin-S.
Target sequence in this assay (P25774 whole entry): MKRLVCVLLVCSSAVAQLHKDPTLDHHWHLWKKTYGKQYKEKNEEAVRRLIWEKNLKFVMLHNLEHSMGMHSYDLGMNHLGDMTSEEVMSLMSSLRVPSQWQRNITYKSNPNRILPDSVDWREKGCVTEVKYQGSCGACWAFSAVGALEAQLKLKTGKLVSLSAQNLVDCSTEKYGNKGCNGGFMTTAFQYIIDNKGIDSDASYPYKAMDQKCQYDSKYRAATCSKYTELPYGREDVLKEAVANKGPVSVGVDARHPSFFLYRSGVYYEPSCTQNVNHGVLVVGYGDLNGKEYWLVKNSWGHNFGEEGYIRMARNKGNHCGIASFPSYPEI
For the next data set, the target named is T2, Cathepsin K (Homo sapiens, UniProt P43235).
T2 sequence (P43235 whole entry): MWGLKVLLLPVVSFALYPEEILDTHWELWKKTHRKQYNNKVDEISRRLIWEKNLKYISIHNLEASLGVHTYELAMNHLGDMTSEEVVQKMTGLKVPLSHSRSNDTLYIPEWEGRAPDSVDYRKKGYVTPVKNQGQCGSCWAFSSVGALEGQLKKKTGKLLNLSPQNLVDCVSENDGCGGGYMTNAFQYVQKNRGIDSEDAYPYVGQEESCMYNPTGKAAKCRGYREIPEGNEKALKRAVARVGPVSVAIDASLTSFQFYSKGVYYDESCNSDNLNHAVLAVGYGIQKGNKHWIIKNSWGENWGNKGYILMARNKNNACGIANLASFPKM
Kind of data set: Inhibition of human cathepsin-K. In a few lines:
(§1)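 Human cathepsin B and K activity measured with a SensoLyte 520 cathepsin activity assay kit; LHVS as pan-cathepsin positive control.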

A further data set concerns the target Cathepsin B (Homo sapiens, UniProt P07858). The experiment in a line: Inhibition of human cathepsin-B. In a few lines: as §1
For a further data set, the system named is Mus musculus. The experiment in a line: Antiarthritic activity in DBA1/J mouse assessed as decrease in collagen-induced arthritis score and degree of paw swelling at 30 mg/kg, po qd for 14 days. It is filed as functional, organism-based. Further details: dose 30 mg/kg. In a few lines:
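Male DBA1/J mice (8 weeks, n = 7/group) immunized intradermally at tail base with bovine type II collagen in complete Freund's adjuvant, boosted 3 weeks later with collagen in incomplete Freund's adjuvant. Oral dosing once daily at 30 mg/kg in 10% hydroxypropyl-β-cyclodextrin/water, or vehicle, for 14 days. Arthritis score and paw swelling graded per paw every 2–3 days for 2 weeks from day 10 post-boost.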

Data set [2] can be described thus: Oral bioavailability in beagle dog at 10 mg/kg. It is filed as ADME, organism-based, Canis lupus familiaris. As to conditions: in vivo. In a few lines:
(§2)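 Male beagle dogs aged 14 months dosed once, 10 mg/kg orally or 1 mg/kg intravenously, n = 3 per route; pharmacokinetic parameters calculated.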

A short description of data set [3]: Cmax in beagle dog at 1 mg/kg, iv and 10 mg/kg, po. It is filed as ADME, organism-based, Canis lupus familiaris. The settings on record: in vivo. In a few lines: as §2
The nature of data set [4]: Half life in beagle dog at 1 mg/kg, iv and 10 mg/kg, po. It is filed as ADME, organism-based, Canis lupus familiaris. As to conditions: in vivo. In a few lines: as §2
Data set [5] can be described thus: AUC (0 to 24 hrs) in beagle dog at 1 mg/kg, iv and 10 mg/kg, po. It is filed as ADME, organism-based, Canis lupus familiaris. As to conditions: plasma. The procedure, abridged:
as §2

Data set [6] can be described thus: Oral bioavailability in Sprague-Dawley rat at 10 mg/kg. It is filed as ADME, organism-based. The settings on record: in vivo. In a few lines: (§3)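 Male Sprague–Dawley rats, 7 weeks of age, received one oral dose of 10 mg/kg or one intravenous dose of 5 mg/kg (n = 3 each); pharmacokinetic parameters determined.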
The nature of data set [7]: Half life in Sprague-Dawley rat at 5 mg/kg, iv and 10 mg/kg, po. It is filed as ADME, organism-based. As to conditions: in vivo. The procedure, abridged: as §3
Data set [8] is described as follows: Cmax in Sprague-Dawley rat at 5 mg/kg, iv and 10 mg/kg, po. It counts as ADME, organism-based. The settings on record: in vivo. The procedure, abridged: as §3
Data set [9] in a line: AUC (0 to 24 hrs) in Sprague-Dawley rat at 5 mg/kg, iv and 10 mg/kg, po. It is filed as ADME, organism-based. The settings on record: plasma. The procedure, abridged:
as §3

A short description of data set [10]: Oral bioavailability in ICR mouse at 10 mg/kg. It is filed as ADME, organism-based. The settings on record: in vivo. The procedure, abridged: (§4)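 Single dose given orally (10 mg/kg) or intravenously (5 mg/kg) to male ICR mice, 7 weeks old, n = 3 per route; pharmacokinetic parameters derived from these dosings.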
A short description of data set [11]: Half life in ICR mouse at 5 mg/kg, iv and 10 mg/kg, po. It counts as ADME, organism-based. As to conditions: in vivo. In a few lines: as §4
Data set [12] in a line: Cmax in ICR mouse at 5 mg/kg, iv and 10 mg/kg, po. It is filed as ADME, organism-based. The settings on record: in vivo. In a few lines: as §4
Data set [13] can be described thus: AUC (0 to 24 hrs) in ICR mouse at 5 mg/kg, iv and 10 mg/kg, po. As to conditions: plasma. It counts as ADME, organism-based. In a few lines: as §4
For a further data set, the target named is Cytochrome P450 2D6 (Homo sapiens, UniProt P10635). Kind of data set: Inhibition of CYP2D6 (unknown origin) by fluorescence detection method. It counts as ADME.
The target of another data set is Cytochrome P450 2C19 (Homo sapiens, UniProt P33261). The experiment in a line: Inhibition of CYP2C19 (unknown origin) by fluorescence detection method. It counts as ADME.
Another data set has as its target T3, Cytochrome P450 1A2 (Homo sapiens, UniProt P05177).
T3 sequence (P05177 whole entry): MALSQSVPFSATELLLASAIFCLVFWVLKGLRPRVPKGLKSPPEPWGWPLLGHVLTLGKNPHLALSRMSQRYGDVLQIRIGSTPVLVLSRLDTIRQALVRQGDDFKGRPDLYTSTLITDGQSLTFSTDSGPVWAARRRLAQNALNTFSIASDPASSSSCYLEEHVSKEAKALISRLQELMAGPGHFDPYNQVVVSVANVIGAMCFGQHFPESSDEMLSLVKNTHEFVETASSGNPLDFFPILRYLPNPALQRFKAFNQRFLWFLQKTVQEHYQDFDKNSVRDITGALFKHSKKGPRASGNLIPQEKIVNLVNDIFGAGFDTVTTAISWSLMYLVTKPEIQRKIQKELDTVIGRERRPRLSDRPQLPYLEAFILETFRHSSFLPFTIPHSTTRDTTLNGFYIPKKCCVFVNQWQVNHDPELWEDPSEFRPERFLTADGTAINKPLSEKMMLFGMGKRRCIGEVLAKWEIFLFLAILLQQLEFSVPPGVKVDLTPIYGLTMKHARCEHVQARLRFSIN
Kind of data set: Inhibition of CYP1A2 (unknown origin) by fluorescence detection method. It counts as ADME.

In another data set the target is Cytochrome P450 2C9 (Homo sapiens, UniProt P11712). Kind of data set: Inhibition of CYP2C9 (unknown origin) by fluorescence detection method. It is filed as ADME.
Another data set concerns the target Cytochrome P450 3A4 (Homo sapiens, UniProt P08684). The experiment in a line: Inhibition of CYP3A4 (unknown origin) by fluorescence detection method. It is filed as ADME.
The nature of data set [14]: Metabolic stability in mouse liver microsomes assessed as compound remaining at 5 uM after 60 mins. The settings on record: read-out: Stability. It counts as ADME, Microsome. The procedure, abridged:
(§5)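 Compound at 5 µM incubated 60 min with mouse, rat, dog or human liver microsomes, in duplicate; result given as percentage of parent remaining.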

A short description of data set [15]: Metabolic stability in rat liver microsomes assessed as compound remaining at 5 uM after 60 mins. It is filed as ADME, Microsome. As to conditions: read-out: Stability. In a few lines:
as §5

Data set [16] can be described thus: Metabolic stability in dog liver microsomes assessed as compound remaining at 5 uM after 60 mins. As to conditions: read-out: Stability. It is filed as ADME, Canis lupus familiaris, Microsome. In a few lines:
as §5

Data set [17] in a line: Metabolic stability in human liver microsomes assessed as compound remaining at 5 uM after 60 mins. It counts as ADME, Microsome. As to conditions: read-out: Stability. In a few lines: as §5
Data set [18] deals with T1, Cathepsin S. Kind of data set: Inhibition of cathepsin-S in human Jiyoye cells assessed as conversion of invariant chain Lip10 to CLIP. It is filed as cell-based. The procedure, abridged:
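Jiyoye cells were stimulated with IFN-γ and treated with the inhibitor at 1, 10, 100 and 1000 nM, alongside untreated controls. The read-out was Lip10 accumulation.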
Target sequence in this assay (P25774 115-331 limits assumed): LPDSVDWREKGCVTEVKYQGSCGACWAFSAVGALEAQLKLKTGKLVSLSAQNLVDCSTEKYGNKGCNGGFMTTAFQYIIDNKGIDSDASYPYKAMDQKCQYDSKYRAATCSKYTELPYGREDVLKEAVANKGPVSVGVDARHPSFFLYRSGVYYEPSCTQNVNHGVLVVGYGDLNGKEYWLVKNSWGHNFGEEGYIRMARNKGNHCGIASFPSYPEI

The source made the active and inactive calls. The calls are words filed in the database; no cut-off is given here. Bounds are passed on as bounds.

Chain of Cytochrome P450 3A4 (P08684 whole entry): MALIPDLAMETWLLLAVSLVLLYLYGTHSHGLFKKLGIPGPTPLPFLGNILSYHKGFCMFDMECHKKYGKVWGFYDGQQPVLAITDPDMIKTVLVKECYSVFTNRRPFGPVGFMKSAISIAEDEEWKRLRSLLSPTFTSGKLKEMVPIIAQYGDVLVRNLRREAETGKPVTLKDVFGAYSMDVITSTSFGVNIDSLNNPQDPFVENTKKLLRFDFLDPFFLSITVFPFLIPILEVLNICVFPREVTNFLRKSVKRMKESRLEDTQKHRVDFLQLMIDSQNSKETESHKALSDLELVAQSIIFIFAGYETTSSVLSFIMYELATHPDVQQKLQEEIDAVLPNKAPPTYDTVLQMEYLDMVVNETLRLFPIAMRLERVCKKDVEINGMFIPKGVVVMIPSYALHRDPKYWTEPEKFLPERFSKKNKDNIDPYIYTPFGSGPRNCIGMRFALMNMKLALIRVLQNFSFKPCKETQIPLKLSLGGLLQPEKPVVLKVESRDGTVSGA
Chain of Cytochrome P450 2C19 (P33261 whole entry): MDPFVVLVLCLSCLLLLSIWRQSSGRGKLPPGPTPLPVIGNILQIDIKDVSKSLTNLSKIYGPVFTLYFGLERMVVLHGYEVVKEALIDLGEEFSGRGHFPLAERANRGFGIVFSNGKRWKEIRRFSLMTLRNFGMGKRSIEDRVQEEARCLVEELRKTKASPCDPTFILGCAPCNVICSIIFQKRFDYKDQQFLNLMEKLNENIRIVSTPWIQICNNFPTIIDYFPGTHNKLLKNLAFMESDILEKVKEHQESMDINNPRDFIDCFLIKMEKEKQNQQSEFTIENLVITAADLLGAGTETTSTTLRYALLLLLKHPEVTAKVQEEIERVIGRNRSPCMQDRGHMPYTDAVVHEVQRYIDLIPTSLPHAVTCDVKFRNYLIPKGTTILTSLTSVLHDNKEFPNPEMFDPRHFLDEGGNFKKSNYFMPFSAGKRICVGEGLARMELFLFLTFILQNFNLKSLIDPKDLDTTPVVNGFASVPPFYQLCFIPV
Chain of Cytochrome P450 2D6 (P10635 whole entry): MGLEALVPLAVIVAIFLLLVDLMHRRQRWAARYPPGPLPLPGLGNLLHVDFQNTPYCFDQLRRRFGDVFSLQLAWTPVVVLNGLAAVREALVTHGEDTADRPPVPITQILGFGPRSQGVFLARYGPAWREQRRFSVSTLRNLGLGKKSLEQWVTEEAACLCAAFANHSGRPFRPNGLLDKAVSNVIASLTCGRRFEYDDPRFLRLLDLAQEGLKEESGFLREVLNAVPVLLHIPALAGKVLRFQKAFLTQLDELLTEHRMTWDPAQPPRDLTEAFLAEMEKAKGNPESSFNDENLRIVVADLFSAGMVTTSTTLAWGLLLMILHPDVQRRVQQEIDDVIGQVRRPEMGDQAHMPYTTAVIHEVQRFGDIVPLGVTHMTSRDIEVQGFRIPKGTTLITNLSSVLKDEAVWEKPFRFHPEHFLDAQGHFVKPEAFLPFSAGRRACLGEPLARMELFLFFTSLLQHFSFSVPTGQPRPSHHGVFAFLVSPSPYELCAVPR
Chain of Cytochrome P450 2C9 (P11712 whole entry): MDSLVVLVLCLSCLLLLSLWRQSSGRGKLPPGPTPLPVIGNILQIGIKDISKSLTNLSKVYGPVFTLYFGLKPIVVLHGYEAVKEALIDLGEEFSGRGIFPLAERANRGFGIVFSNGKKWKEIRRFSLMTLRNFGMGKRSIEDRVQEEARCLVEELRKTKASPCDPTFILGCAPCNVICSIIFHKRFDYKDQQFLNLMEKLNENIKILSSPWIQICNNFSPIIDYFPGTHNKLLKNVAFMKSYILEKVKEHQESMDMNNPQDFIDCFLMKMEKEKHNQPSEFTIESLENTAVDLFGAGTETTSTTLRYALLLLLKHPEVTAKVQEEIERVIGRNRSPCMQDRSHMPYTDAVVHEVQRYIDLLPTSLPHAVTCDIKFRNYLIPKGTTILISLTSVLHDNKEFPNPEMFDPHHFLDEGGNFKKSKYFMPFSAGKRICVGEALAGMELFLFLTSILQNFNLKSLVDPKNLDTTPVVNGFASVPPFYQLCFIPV

At Cathepsin S [1], `CCC(NC(=O)[C@@H]1C[C@@H](S(=O)(=O)c2ccccc2)CN1C(=O)C(C)C)C(=O)c1nc2ccccc2o1` (some centres undefined) registered an IC50 of 2.4 nM.

In the case of `CC(=O)N1C[C@H](S(=O)(=O)c2ccccc2)C[C@H]1C(=O)NC(Cc1ccccc1)C(=O)c1nc2ccccc2o1` (some centres undefined), on Cathepsin S [1], the IC50 is above 100 nM.

For the compound `CCC(NC(=O)[C@@H]1C[C@@H](S(=O)(=O)CC)CN1C(C)=O)C(=O)c1nc2ccccc2o1` (some centres undefined), the IC50 against Cathepsin S [1] was above 100 nM.

For `CCC(NC(=O)[C@@H]1C[C@@H](S(=O)(=O)c2ccc(F)cc2)CN1C(C)=O)C(=O)c1nc2ccccc2o1` (some centres undefined), the IC50 against Cathepsin S [1] is 3.2 nM.

Take `CC(C)C[C@@H](NC(=O)N1CCOCC1)C(=O)N[C@@H](/C=C/S(=O)(=O)c1ccccc1)CCc1ccccc1`: the IC50 came out at 4 nM against Cathepsin K, 1.9 nM on Cathepsin S [1] and 3 nM on Cathepsin B.

In the case of `CCC(NC(=O)[C@@H]1C[C@@H](S(=O)(=O)c2ccccc2)CN1c1ccccc1)C(=O)c1nc2ccccc2o1` (some centres undefined), the IC50 against Cathepsin S [1] worked out at 12.4 nM.

Take `CC[C@H](NC(=O)[C@@H]1C[C@@H](S(=O)(=O)c2ccccc2)CN1C(C)=O)C(=O)c1nc2ccccc2o1`: the result in the data set with Mus musculus was Active. In addition, the bioavailability in [2] was 48.6%; in data set [6], 64.8%; in [10], 28.7%. Besides, the Cmax in data set [3] came out at 3820 ng/mL; in data set [8], 3520 ng/mL; in [12] it was 1910 ng/mL. In addition, the results for the half-life in data set [4], in data set [7] and in [11] were 3.7 h, 2.1 h and 1.6 h, respectively. In addition, the AUC(0-t) in data set [5] came to 5050 ng·h/mL; in [9], 7250 ng·h/mL; in [13] it was 1030 ng·h/mL. In addition, the IC50 at Cytochrome P450 2D6 is above 20000 nM; against Cytochrome P450 2C19, above 20000 nM; at Cytochrome P450 1A2, above 20000 nM; at Cytochrome P450 2C9, 5000 nM; against Cytochrome P450 3A4, 9950 nM; at Cathepsin K it was above 10000 nM. The IC50 on Cathepsin S [1] was 3.3 nM; against Cathepsin B, above 10000 nM. In addition, the remaining at 1 h, 5 µM in data set [14] was 37%; in data set [15] it was 37%; in [16] it was 47%; in [17] it was 70%. The inhibition entry at Cathepsin S [18] was “Active”.

In turn, `O=C(CNC(=O)[C@@H]1C[C@@H](S(=O)(=O)c2ccccc2)CN1C(=O)C1CCCCC1)c1nc2ccccc2o1` displayed an IC50 against Cathepsin S [1] of 36.6 nM.

With `CCC(NC(=O)[C@@H]1C[C@@H](S(=O)(=O)c2ccccc2)CN1S(C)(=O)=O)C(=O)c1nc2ccccc2o1` (some centres undefined), the IC50 against Cathepsin S [1] worked out at 3.5 nM.

Regarding `CC(=O)N1C[C@H](S(=O)(=O)c2ccccc2)C[C@H]1C(=O)NC(C)C(=O)c1nc2ccccc2o1` (some centres undefined), the IC50 against Cathepsin S [1] was determined as 18.1 nM.

`CCC(NC(=O)[C@@H]1C[C@@H]([S@](=O)c2ccccc2)CN1C(C)=O)C(=O)c1nc2ccccc2o1` (some centres undefined) yielded an IC50 against Cathepsin S [1] of 83.7 nM.

The compound `CCC(NC(=O)[C@@H]1C[C@@H](S(=O)(=O)c2ccccc2)CN1CC(C)=O)C(=O)c1nc2ccccc2o1` (some centres undefined) had an IC50 on Cathepsin S [1] of 45.4 nM.

The compound `CCC(NC(=O)[C@@H]1C[C@@H](S(=O)(=O)c2ccccc2)CN1C(=O)c1ccc(Cl)cc1)C(=O)c1nc2ccccc2o1` (some centres undefined) returned an IC50 against Cathepsin S [1] of 2 nM.

For `CCC(NC(=O)[C@@H]1C[C@@H](S(=O)(=O)c2ccccc2)CN1C(=O)c1ccccc1)C(=O)c1nc2ccccc2o1` (some centres undefined), the IC50 against Cathepsin K was above 10000 nM; on Cathepsin S [1], 3 nM; at Cathepsin B, above 10000 nM.

On to `CC(=O)N1C[C@H](S(=O)(=O)c2ccccc2)C[C@H]1C(=O)NC(C(=O)c1nc2ccccc2o1)C(C)C` (some centres undefined), for which, on Cathepsin S [1], the IC50 was determined as 24.6 nM.
